Results: ChEMBL document CHEMBL1833805, “Histone deacetylase inhibitors from Burkholderia thailandensis” (2011)
Activity calls are given as the source filed them. No cut-off for these calls is given here.

What was measured:
SF-295 [1] = assay: Antitumor activity against human SF295 cells implanted subcutaneously in mouse assessed as inhibition of tumor cell growth at 1.6 to 2.4 mg/kg, ip administered on day 1 to 4 measured on day 5 by hollow fiber assay; type: functional
Procedure, shortened: (§1)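 Human tumour cell lines from a standard 12-line panel encapsulated in polyvinylidene fluoride hollow fibres (500,000 Da exclusion), implanted intraperitoneally or subcutaneously in mice; drug given IP at 2.4 and 1.6 mg/kg/dose on days 1–4; fibres retrieved and viable cell mass determined day 5; T/C versus vehicle-only injected controls.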

[2] = target: Histone deacetylase 4 (Homo sapiens) (UniProt P56524); assay: Inhibition of human HDAC4 assessed as deacetylated substrate level using RHKAcKAc as substrate by fluorometric analysis
Procedure, shortened: (§2)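 Recombinant human HDAC4 with fluorogenic p53 379–382 peptide RHKAcKAc as substrate. Compound tested at 10 doses in duplicate, 3-fold serial dilution from 20 µM. Two steps: incubation with substrate, then digestion with a developing mixture. Fluorescence read at 360 nm excitation / 460 nm emission, proportional to deacetylated substrate.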

ACHN [3] = assay: Ratio of FK228 TGI to compound TGI for human ACHN cells; type: functional
UACC-257 [4] = assay: Ratio of FK228 TGI to compound TGI for human UACC257 cells; type: functional
COLO 205 [5] = assay: Ratio of FK228 TGI to compound TGI for human COLO205 cells; type: functional
U-251 [6] = assay: Cytotoxicity against human U251 cells after 6 days by MTT assay; type: functional; settings: U-251, 144 h
[7] = Antitumor activity against human […] cells implanted subcutaneously in mouse assessed as inhibition of tumor cell growth at 1.6 to 2.4 mg/kg, ip administered on day 1 to 4 measured on day 5 by hollow fiber assay; type: functional; procedure, shortened: as §1
U-251 [8] = assay: Ratio of FK228 LC50 to compound LC50 for human U251 cells; type: functional
SF-295 [9] = assay: Ratio of FK228 TGI to compound TGI for human SF295 cells; type: functional
A498 [10] = assay: Ratio of FK228 TGI to compound TGI for human A498 cells; type: functional
[11] = target: Histone deacetylase 1 (Homo sapiens) (UniProt Q13547); assay: Inhibition of human HDAC1 assessed as deacetylated substrate level using RHKKAc as substrate by fluorometric analysis
Procedure, shortened: as §2, with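 “HDAC1 or HDAC8” for “HDAC4”, “RHKKAc” for “RHKAcKAc”, “Substrate incubated” for “Two steps: incubation”, “compound,” for “substrate,”, “the mixture was digested” for “digestion”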

MDA-MB-468 [12] = assay: Cytotoxicity against human MDA-MB-468 cells after 6 days by MTT assay; type: functional; settings: MDA-MB-468, 144 h
CAKI-1 [13] = assay: Ratio of FK228 TGI to compound TGI for human Caki1 cells; type: functional
NCI-H23 = assay: Antitumor activity against human NCI-H23 cells implanted subcutaneously in mouse assessed as inhibition of tumor cell growth at 1.6 to 2.4 mg/kg, ip administered on day 1 to 4 measured on day 5 by hollow fiber assay; type: functional; procedure, shortened: as §1
LOX IMVI = assay: Antitumor activity against human LOXIMVI cells implanted subcutaneously in mouse assessed as inhibition of tumor cell growth at 1.6 to 2.4 mg/kg, ip administered on day 1 to 4 measured on day 5 by hollow fiber assay; type: functional; procedure, shortened: as §1
A498 [14] = assay: Cytotoxicity against human A498 cells after 6 days by MTT assay; type: functional; settings: A498, 144 h
COLO 205 [15] = assay: Ratio of FK228 LC50 to compound LC50 for human COLO205 cells; type: functional
OVCAR-5 = assay: Antitumor activity against human OVCAR5 cells implanted subcutaneously in mouse assessed as inhibition of tumor cell growth at 1.6 to 2.4 mg/kg, ip administered on day 1 to 4 measured on day 5 by hollow fiber assay; type: functional; procedure, shortened: as §1
U-251 [16] = assay: Ratio of FK228 TGI to compound TGI for human U251 cells; type: functional
NCI = assay: Cytotoxicity against human NCI60 cells after 6 days by MTT assay; type: functional; settings: 144 h
MDA-MB-231 [17] = assay: Antitumor activity against human MDA-MB-231 cells implanted subcutaneously in mouse assessed as inhibition of tumor cell growth at 1.6 to 2.4 mg/kg, ip administered on day 1 to 4 measured on day 5 by hollow fiber assay; type: functional; procedure, shortened: as §1
UO-31 [18] = assay: Cytotoxicity against human UO31 cells after 6 days by MTT assay; type: functional; settings: UO-31, 144 h
MDA-MB-231 [19] = assay: Ratio of FK228 TGI to compound TGI for human MDA-MB-231 cells; type: functional
NCI-H522 = assay: Antitumor activity against human NCI-H522 cells implanted subcutaneously in mouse assessed as inhibition of tumor cell growth at 1.6 to 2.4 mg/kg, ip administered on day 1 to 4 measured on day 5 by hollow fiber assay; type: functional; procedure, shortened: as §1
MDA-MB-231 [20] = assay: Cytotoxicity against human MDA-MB-231 cells after 6 days by MTT assay; type: functional; settings: MDA-MB-231, 144 h
A498 [21] = assay: Ratio of FK228 LC50 to compound LC50 for human A498 cells; type: functional
RXF 393 [22] = assay: Ratio of FK228 TGI to compound TGI for human RXF393 cells; type: functional
NCI-H322M [23] = assay: Ratio of FK228 TGI to compound TGI for human NCI-H322M cells; type: functional
RXF 393 [24] = assay: Ratio of FK228 LC50 to compound LC50 for human RXF393 cells; type: functional
RXF 393 [25] = assay: Cytotoxicity against human RXF393 cells after 6 days by MTT assay; type: functional; settings: RXF 393, 144 h
UO-31 [26] = assay: Ratio of FK228 TGI to compound TGI for human UO31 cells; type: functional
CAKI-1 [27] = assay: Cytotoxicity against human Caki1 cells after 6 days by MTT assay; type: functional; settings: CAKI-1, 144 h
U-251 [28] = assay: Antitumor activity against human U251 cells implanted subcutaneously in mouse assessed as inhibition of tumor cell growth at 1.6 to 2.4 mg/kg, ip administered on day 1 to 4 measured on day 5 by hollow fiber assay; type: functional; procedure, shortened: as §1
UACC-62 = assay: Antitumor activity against human UACC62 cells implanted subcutaneously in mouse assessed as inhibition of tumor cell growth at 1.6 to 2.4 mg/kg, ip administered on day 1 to 4 measured on day 5 by hollow fiber assay; type: functional; procedure, shortened: as §1
COLO 205 [29] = assay: Cytotoxicity against human COLO205 cells after 6 days by MTT assay; type: functional; settings: COLO 205, 144 h
ACHN [30] = assay: Cytotoxicity against human ACHN cells after 6 days by MTT assay; type: functional; settings: 144 h
SN12C [31] = assay: Ratio of FK228 TGI to compound TGI for human SN12C cells; type: functional
[32] = target: Histone deacetylase 8 (Homo sapiens) (UniProt Q9BY41); assay: Inhibition of human HDAC8 assessed as deacetylated substrate level using RHKKAc as substrate by fluorometric analysis
Procedure, shortened: as §2, with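 “HDAC1 or HDAC8” for “HDAC4”, “RHKKAc” for “RHKAcKAc”, “Substrate incubated” for “Two steps: incubation”, “compound,” for “substrate,”, “the mixture was digested” for “digestion”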

MDA-MB-468 [33] = assay: Ratio of FK228 TGI to compound TGI for human MDA-MB-468 cells; type: functional
SN12C [34] = assay: Cytotoxicity against human SN12C cells after 6 days by MTT assay; type: functional; settings: 144 h
COLO 205 [35] = assay: Antitumor activity against human COLO205 cells implanted subcutaneously in mouse assessed as inhibition of tumor cell growth at 1.6 to 2.4 mg/kg, ip administered on day 1 to 4 measured on day 5 by hollow fiber assay; type: functional; procedure, shortened: as §1
SW-620 = assay: Antitumor activity against human SW620 cells implanted subcutaneously in mouse assessed as inhibition of tumor cell growth at 1.6 to 2.4 mg/kg, ip administered on day 1 to 4 measured on day 5 by hollow fiber assay; type: functional; procedure, shortened: as §1
MDA-MB-435 = assay: Antitumor activity against human MDA-MB-435 cells implanted subcutaneously in mouse assessed as inhibition of tumor cell growth at 1.6 to 2.4 mg/kg, ip administered on day 1 to 4 measured on day 5 by hollow fiber assay; type: functional; procedure, shortened: as §1
UACC-257 [36] = assay: Cytotoxicity against human UACC257 cells after 6 days by MTT assay; type: functional; settings: UACC-257, 144 h
SF-295 [37] = assay: Cytotoxicity against human SF295 cells after 6 days by MTT assay; type: functional; settings: SF-295, 144 h
NCI-H322M [38] = assay: Cytotoxicity against human NCI-H322M cells after 6 days by MTT assay; type: functional; settings: 144 h
[39] = read-out: LC50 (the source's name)

Chain of Histone deacetylase 4 (Homo sapiens) (P56524 whole entry): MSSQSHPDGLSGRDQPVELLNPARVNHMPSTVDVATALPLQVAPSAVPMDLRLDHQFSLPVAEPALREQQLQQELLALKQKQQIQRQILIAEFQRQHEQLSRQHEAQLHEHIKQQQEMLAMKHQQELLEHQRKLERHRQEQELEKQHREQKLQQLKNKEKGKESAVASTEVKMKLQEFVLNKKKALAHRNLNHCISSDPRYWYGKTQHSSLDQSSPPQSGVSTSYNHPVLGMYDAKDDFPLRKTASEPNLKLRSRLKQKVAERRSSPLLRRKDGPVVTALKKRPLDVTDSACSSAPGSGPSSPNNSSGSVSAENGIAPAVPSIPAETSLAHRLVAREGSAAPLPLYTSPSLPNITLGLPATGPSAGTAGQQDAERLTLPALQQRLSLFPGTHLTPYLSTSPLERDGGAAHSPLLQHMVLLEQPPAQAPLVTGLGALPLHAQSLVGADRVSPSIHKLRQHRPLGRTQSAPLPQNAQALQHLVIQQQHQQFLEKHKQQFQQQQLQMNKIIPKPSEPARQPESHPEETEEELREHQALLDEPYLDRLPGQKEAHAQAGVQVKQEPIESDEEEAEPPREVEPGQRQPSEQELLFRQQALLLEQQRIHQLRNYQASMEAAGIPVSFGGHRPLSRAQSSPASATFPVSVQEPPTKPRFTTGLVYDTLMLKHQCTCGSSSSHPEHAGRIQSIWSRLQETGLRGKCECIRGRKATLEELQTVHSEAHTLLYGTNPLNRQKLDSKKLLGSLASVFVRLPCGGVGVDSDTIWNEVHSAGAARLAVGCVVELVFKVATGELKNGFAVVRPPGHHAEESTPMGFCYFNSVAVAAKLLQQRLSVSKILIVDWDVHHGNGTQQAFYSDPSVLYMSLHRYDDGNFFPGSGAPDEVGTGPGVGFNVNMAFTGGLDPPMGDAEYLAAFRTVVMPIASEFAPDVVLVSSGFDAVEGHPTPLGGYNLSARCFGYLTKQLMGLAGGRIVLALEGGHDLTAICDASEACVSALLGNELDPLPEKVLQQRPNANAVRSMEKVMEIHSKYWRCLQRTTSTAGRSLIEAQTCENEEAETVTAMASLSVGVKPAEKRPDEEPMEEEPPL
Chain of Histone deacetylase 8 (Homo sapiens) (Q9BY41 whole entry): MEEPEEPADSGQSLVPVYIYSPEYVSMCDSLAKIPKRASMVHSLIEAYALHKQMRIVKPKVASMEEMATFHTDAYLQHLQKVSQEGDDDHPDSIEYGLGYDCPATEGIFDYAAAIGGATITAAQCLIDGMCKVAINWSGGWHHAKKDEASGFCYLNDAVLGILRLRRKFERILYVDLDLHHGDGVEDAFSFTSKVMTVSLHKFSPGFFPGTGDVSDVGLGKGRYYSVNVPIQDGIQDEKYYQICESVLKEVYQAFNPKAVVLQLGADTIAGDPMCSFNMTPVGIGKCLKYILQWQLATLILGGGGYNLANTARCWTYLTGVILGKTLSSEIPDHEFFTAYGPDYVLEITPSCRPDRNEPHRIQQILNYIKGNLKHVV
Chain of Histone deacetylase 1 (Homo sapiens) (Q13547 whole entry): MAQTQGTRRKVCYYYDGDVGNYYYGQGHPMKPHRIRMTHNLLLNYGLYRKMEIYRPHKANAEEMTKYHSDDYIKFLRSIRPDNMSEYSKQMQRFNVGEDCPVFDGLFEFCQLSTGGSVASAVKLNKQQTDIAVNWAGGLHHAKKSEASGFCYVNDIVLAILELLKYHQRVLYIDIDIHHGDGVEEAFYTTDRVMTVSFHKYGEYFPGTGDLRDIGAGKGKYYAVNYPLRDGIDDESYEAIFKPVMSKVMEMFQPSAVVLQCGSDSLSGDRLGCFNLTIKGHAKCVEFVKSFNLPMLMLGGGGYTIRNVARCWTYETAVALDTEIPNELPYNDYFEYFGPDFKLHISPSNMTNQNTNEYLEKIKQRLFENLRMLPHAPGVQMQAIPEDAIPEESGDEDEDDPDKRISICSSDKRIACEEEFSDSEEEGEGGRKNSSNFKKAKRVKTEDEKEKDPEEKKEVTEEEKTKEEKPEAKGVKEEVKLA

Question: With `CC[C@H](C)[C@H]1NC(=O)[C@H]2CSSCC/C=C/[C@H](CC(=O)N[C@H](CC[S+](C)[O-])C(=O)N2)OC(=O)C[C@@H]1O` (stereo partly specified) [SPIRUCHOSTATIN C] as the molecule, how does the T/C (SF-295 [1]) read?
Answer: >50%

Question: And the inhibition [2]?
Answer: Active

Question: What about the Ratio (ACHN [3]) of the same molecule?
Answer: 4

Question: What about the Ratio (UACC-257 [4]) of the same molecule?
Answer: 2.9

Question: And the Ratio (COLO 205 [5])?
Answer: 3.8

Question: And the TGI (U-251 [6])?
Answer: 12 nM

Question: And the CC50 (U-251 [6]; [39])?
Answer: 37 nM

Question: What about the T/C [7] of the same molecule?
Answer: >50%

Question: What about the Ratio (U-251 [8]) of the same molecule?
Answer: 3.6

Question: What about the Ratio (SF-295 [9]) of the same molecule?
Answer: 2.3

Question: What about the Ratio (A498 [10]) of the same molecule?
Answer: 2.4

Question: What about the inhibition [11] of the same molecule?
Answer: Active

Question: What about the TGI (MDA-MB-468 [12]) of the same molecule?
Answer: 23 nM

Question: What about the Ratio (CAKI-1 [13]) of the same molecule?
Answer: 2.1

Question: What about the T/C (NCI-H23) of the same molecule?
Answer: >50%

Question: What about the T/C (LOX IMVI) of the same molecule?
Answer: >50%

Question: And the TGI (A498 [14])?
Answer: 12 nM

Question: And the CC50 (A498 [14]; [39])?
Answer: 55 nM

Question: And the Ratio (COLO 205 [15])?
Answer: 6

Question: And the T/C (OVCAR-5)?
Answer: >50%

Question: And the Ratio (U-251 [16])?
Answer: 2.7

Question: What about the TGI (NCI) of the same molecule?
Answer: 830 nM

Question: And the CC50 (NCI; [39])?
Answer: 7.7 µM

Question: And the T/C (MDA-MB-231 [17])?
Answer: >50%

Question: And the TGI (UO-31 [18])?
Answer: 320 nM

Question: What about the Ratio (MDA-MB-231 [19]) of the same molecule?
Answer: 2.4

Question: What about the T/C (NCI-H522) of the same molecule?
Answer: >50%

Question: What about the TGI (MDA-MB-231 [20]) of the same molecule?
Answer: 150 nM

Question: And the Ratio (A498 [21])?
Answer: 3.6

Question: And the Ratio (RXF 393 [22])?
Answer: 3.8

Question: And the Ratio (NCI-H322M [23])?
Answer: 2.3

Question: What about the Ratio (RXF 393 [24]) of the same molecule?
Answer: 1.8

Question: And the TGI (RXF 393 [25])?
Answer: 16 nM

Question: What about the CC50 (RXF 393 [25]; [39]) of the same molecule?
Answer: 170 nM

Question: What about the Ratio (UO-31 [26]) of the same molecule?
Answer: 4.9

Question: What about the TGI (CAKI-1 [27]) of the same molecule?
Answer: 880 nM

Question: What about the T/C (U-251 [28]) of the same molecule?
Answer: >50%

Question: What about the T/C (UACC-62) of the same molecule?
Answer: >50%

Question: And the TGI (COLO 205 [29])?
Answer: 8 nM

Question: And the CC50 (COLO 205 [29]; [39])?
Answer: 15 nM

Question: And the TGI (ACHN [30])?
Answer: 180 nM

Question: What about the Ratio (SN12C [31]) of the same molecule?
Answer: 2.1

Question: What about the inhibition [32] of the same molecule?
Answer: Active

Question: What about the Ratio (MDA-MB-468 [33]) of the same molecule?
Answer: 3.9

Question: And the TGI (SN12C [34])?
Answer: 160 nM

Question: And the T/C (COLO 205 [35])?
Answer: >50%

Question: And the T/C (SW-620)?
Answer: >50%

Question: What about the T/C (MDA-MB-435) of the same molecule?
Answer: >50%

Question: What about the TGI (UACC-257 [36]) of the same molecule?
Answer: 33 nM

Question: And the TGI (SF-295 [37])?
Answer: 110 nM

Question: And the TGI (NCI-H322M [38])?
Answer: 100 nM
